The values that follow come from ChEMBL document CHEMBL1131432, “Side chain methyl substitution in the delta-opioid receptor antagonist TIPP has an important effect on the activity profile” (J Med Chem, 1998).

One may read the Ki as the equilibrium dissociation constant of an inhibitor or competing ligand from its target. Higher therefore signals lower affinity. What is called IC50 is the concentration at which inhibition is half-maximal. Read a low IC50 as greater potency. A word on the IC25: it is the point of the concentration-response curve where the effect stands at 25%.

SMILES strings stand for the structures.

Assay [1] concerns the target Mu-type opioid receptor (Rattus norvegicus, UniProt P33535). The assay is described as follows: Binding affinity towards Opioid receptor mu 1 on rat forebrain membranes by [3H]sufentanil displacement. More on the design: species or system Membrane.
Assay [2] is filed under the species Mus musculus. The assay is described as follows: Inhibition of electrically evoked contractions of MVD. In MVD assay, the opioid effect was primarily mediated by delta-receptor. The class given is functional. The method in brief:
(§1)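 Isolated guinea pig ileum or mouse vas deferens, electrically stimulated; the read-out is inhibition of contractions. A [Leu5]enkephalin log dose–response curve was run on each preparation and test IC50 values were normalised to it. Antagonist Ke was taken from the IC50 ratio with and without a fixed antagonist concentration; in MVD the δ-antagonism was measured against DPDPE.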

The species entered for assay [3] is Cavia porcellus. Kind of assay: In vitro agonist activity in electrically stimulated guinea pig ileum. The class given is functional. The method in brief: as §1
Assay [4] addresses Kappa-type opioid receptor (Cavia porcellus, UniProt P41144). Kind of assay: Binding affinity towards Opioid receptor kappa 1 on guinea pig cerebellum membranes by [3H]U-69593 displacement. The class given is tissue-based, Membrane.
Assay [5] is filed under the species Mus musculus. Kind of assay: (§2) Inhibition of electrically evoked contractions of MVD in MVD assay, the opioid effect was primarily mediated by delta-receptor. The class given is functional. The essentials:
as §1

For assay [6], the species on record is Mus musculus. The assay is described as follows: Inhibition of electrically evoked contractions of MVD. In MVD assay, the opioid effect is primarily mediated by delta-receptor. The class given is functional. The method in brief: (§3)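 Mouse vas deferens preparations, electrically stimulated, with inhibition of evoked contractions as the read-out. Each preparation got a [Leu5]enkephalin log dose-response curve as standard, and test IC50 values were normalized against it. Antagonism was tested against the agonist DPDPE. Ke came from the ratio of agonist IC50 with and without a fixed antagonist concentration.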

The species entered for assay [7] is Mus musculus. The description is as §2. The class given is functional, organism-based. The essentials:
as §1

Assay [8] is filed under the species Cavia porcellus. Kind of assay: In vitro opioid activity tested in bioassay based on inhibition of electrically evoked contractions of the GPI. The class given is functional. The method in brief:
as §1

The species entered for assay [9] is Mus musculus. The description is as §2. The class given is functional. This is another data set of the same source.
The species named for assay [10] is Mus musculus. The assay is described as follows: Inhibition of electrically evoked contractions of MVD. In MVD assay, the opioid effect are primarily mediated by delta-receptors. The class given is functional. The essentials:
as §3

Chain of Kappa-type opioid receptor (P41144 whole entry): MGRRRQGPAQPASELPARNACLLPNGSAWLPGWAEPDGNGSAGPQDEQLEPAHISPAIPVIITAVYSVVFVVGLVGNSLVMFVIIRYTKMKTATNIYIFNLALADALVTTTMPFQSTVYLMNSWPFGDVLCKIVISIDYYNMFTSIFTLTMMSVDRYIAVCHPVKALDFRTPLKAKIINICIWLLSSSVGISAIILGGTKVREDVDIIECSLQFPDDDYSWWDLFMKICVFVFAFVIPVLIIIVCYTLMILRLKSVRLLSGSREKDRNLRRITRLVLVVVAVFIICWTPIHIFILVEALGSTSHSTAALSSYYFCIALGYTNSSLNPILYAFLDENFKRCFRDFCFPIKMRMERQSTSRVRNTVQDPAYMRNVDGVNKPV
Chain of Mu-type opioid receptor (P33535 whole entry): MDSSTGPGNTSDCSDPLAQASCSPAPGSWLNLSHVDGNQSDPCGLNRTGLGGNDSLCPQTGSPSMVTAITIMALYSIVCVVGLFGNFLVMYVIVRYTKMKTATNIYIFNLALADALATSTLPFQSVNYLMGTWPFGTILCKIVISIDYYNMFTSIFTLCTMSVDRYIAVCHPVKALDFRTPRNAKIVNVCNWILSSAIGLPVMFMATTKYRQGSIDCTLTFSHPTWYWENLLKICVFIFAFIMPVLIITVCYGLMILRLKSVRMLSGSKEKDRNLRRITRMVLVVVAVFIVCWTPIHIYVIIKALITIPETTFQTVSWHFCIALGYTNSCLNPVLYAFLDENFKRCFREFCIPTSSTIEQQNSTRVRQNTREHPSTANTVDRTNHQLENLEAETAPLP

The compound `NC(=O)[C@H](Cc1ccccc1)NC(=O)[C@@H](Cc1ccccc1)NC(=O)[C@@H]1Cc2ccccc2CN1C(=O)[C@@H](N)Cc1ccc(O)cc1` registered a Ki in assay [1] of 658 nM. The Ke in [2] is listed as 125 nM. The IC50 in [3] is > 10000 nM.

In the case of `C[C@H]1c2ccccc2CN(C(=O)C(N)Cc2ccc(O)cc2)[C@H]1C(=O)N[C@@H](Cc1ccccc1)C(=O)N[C@@H](Cc1ccccc1)C(=O)O` (single isomer, unassigned), the inhibitory constant (Ki) in [1] and in [4] was > 10000 nM each time. The compound also registered a Ke in [2] of 1.61 nM. Also, the 50% inhibitory concentration (IC50) in assay [3] is > 10000 nM.

For the compound `C[C@H](c1ccccc1)C(NC(=O)[C@@H]1Cc2ccccc2CN1C(=O)[C@@H](N)Cc1ccc(O)cc1)C(=O)N[C@@H](Cc1ccccc1)C(N)=O` (single isomer, unassigned), in [5], the Ke was 54.4 nM. The Ki is > 10000 nM in assay [1] and 442 nM in assay [4]. The half-maximal inhibitory concentration (IC50) in assay [3] was > 10000 nM.

Compound `N[C@@H](Cc1ccc(O)cc1)C(=O)N1Cc2ccccc2C[C@H]1C(=O)NC(Cc1ccccc1)C(=O)N[C@@H](Cc1ccccc1)C(=O)O` (single isomer, unassigned) came in with an inhibitory constant (Ki) in [1] of 4000 nM.

`NC(=O)[C@H](Cc1ccccc1)NC(=O)[C@H](Cc1ccccc1)NC(=O)[C@@H]1Cc2ccccc2CN1C(=O)[C@@H](N)Cc1ccc(O)cc1`: the Ki in assay [1] was 178 nM; in assay [4], 838 nM. Besides, the Ke in assay [6] is recorded as 18 nM.

In the case of `C[C@H](c1ccccc1)[C@H](NC(=O)[C@@H]1Cc2ccccc2CN1C(=O)[C@@H](N)Cc1ccc(O)cc1)C(=O)N[C@@H](Cc1ccccc1)C(N)=O`, the Ke in [5] is 7.24 nM. Further, the inhibition constant (Ki) turned out to be 149 nM in [1] and 4320 nM in assay [4]. This compound registered an IC50 in [3] of 5080 nM.

For `NC(=O)[C@H](Cc1ccccc1)NC(=O)[C@H](Cc1ccccc1)NC(=O)C1Cc2ccccc2CN1C(=O)[C@@H](N)Cc1ccc(O)cc1` (single isomer, unassigned), the Ki in [1] is 7.3 nM. Further, the IC50 in assay [3] turned out to be 37.1 nM; in assay [7] it was 454 nM.

For the compound `C[C@H](c1ccccc1)[C@@H](NC(=O)[C@H](Cc1ccccc1)NC(=O)[C@@H]1Cc2ccccc2CN1C(=O)[C@@H](N)Cc1ccc(O)cc1)C(N)=O`, the IC35 in assay [8] turned out to be 1710 nM. In addition, in assay [5], the Ke came to 20.5 nM. The inhibition constant (Ki) in [1] was determined as 498 nM; in assay [4], 766 nM.

As to `CC1c2ccccc2CN(C(=O)C(N)Cc2ccc(O)cc2)[C@@H]1C(=O)N[C@@H](Cc1ccccc1)C(=O)N[C@@H](Cc1ccccc1)C(=O)O` (single isomer, unassigned), the Ki in [1] and in [4] was > 10000 nM in each case. This compound also registered a Ke in assay [2] of 2.09 nM. Also, the concentration for half-maximal inhibition (IC50) in [3] is > 10000 nM.

Take `C[C@@H]1c2ccccc2CN(C(=O)[C@@H](N)Cc2ccc(O)cc2)C1C(=O)N[C@@H](Cc1ccccc1)C(=O)N[C@@H](Cc1ccccc1)C(=O)O` (single isomer, unassigned; 15): the Ke in assay [5] was 1560 nM. In addition, the inhibition constant Ki in [1] and in [4] was > 10000 nM each time. In assay [3], the 50% inhibitory concentration (IC50) is > 10000 nM.

As for `C[C@@H](c1ccccc1)[C@H](NC(=O)[C@H](Cc1ccccc1)NC(=O)[C@@H]1Cc2ccccc2CN1C(=O)[C@@H](N)Cc1ccc(O)cc1)C(N)=O`, the Ki in [1] is 47 nM; in assay [4] it was 1280 nM. The compound further had a Ke in [2] of 5.36 nM. The half-inhibitory concentration (IC50) in assay [3] turned out to be 636 nM.

Take `C[C@@H](c1ccc(O)cc1)C(N)C(=O)N1Cc2ccccc2C[C@H]1C(=O)N[C@@H](Cc1ccccc1)C(=O)N[C@@H](Cc1ccccc1)C(N)=O` (single isomer, unassigned): the Ke in assay [5] was 317 nM. For the same compound, the Ki is > 10000 nM in assay [1] and 2510 nM in [4]. Further, in [3], the IC50 was > 10000 nM.

For the compound `C[C@@H](c1ccccc1)[C@H](NC(=O)[C@@H]1Cc2ccccc2CN1C(=O)[C@@H](N)Cc1ccc(O)cc1)C(=O)N[C@@H](Cc1ccccc1)C(N)=O`, the figures for the inhibitory constant (Ki) in [1] and in assay [4] were 973 nM and 3400 nM, respectively. Moreover, in assay [2], the Ke worked out at 18.2 nM. This compound also gave a concentration for half-maximal inhibition (IC50) in [3] of 5520 nM.

In the case of `C[C@H](c1ccccc1)C(NC(=O)[C@H](Cc1ccccc1)NC(=O)[C@@H]1Cc2ccccc2CN1C(=O)[C@@H](N)Cc1ccc(O)cc1)C(N)=O` (single isomer, unassigned), the Ke in assay [5] is 5.37 nM. Further, the Ki in [1] was determined as 2020 nM; in [4], 253 nM. The same compound had an IC50 in [3] of 2740 nM.

The compound `C[C@@H](c1ccccc1)[C@@H](NC(=O)[C@H](Cc1ccccc1)NC(=O)[C@@H]1Cc2ccccc2CN1C(=O)[C@@H](N)Cc1ccc(O)cc1)C(N)=O` registered a Ke in assay [5] of 27.7 nM. The inhibition constant Ki in assay [1] is > 10000 nM; in assay [4] it was 2840 nM. The compound further displayed a concentration for half-maximal inhibition (IC50) in assay [3] of 4510 nM.

`C[C@H](c1ccc(O)cc1)[C@H](N)C(=O)N1Cc2ccccc2C[C@H]1C(=O)N[C@@H](Cc1ccccc1)C(=O)N[C@@H](Cc1ccccc1)C(N)=O` returned an IC25 in [9] of 1030 nM. Also, the Ki was 284 nM in assay [1] and > 10000 nM in assay [4]. In assay [3], this compound gave a 50% inhibitory concentration (IC50) of 1210 nM.

With `C[C@@H]1c2ccccc2CN(C(=O)[C@@H](N)Cc2ccc(O)cc2)C1C(=O)N[C@@H](Cc1ccccc1)C(=O)N[C@@H](Cc1ccccc1)C(=O)O` (single isomer, unassigned; 16), the Ke in [5] is 401 nM. For the same compound, the Ki in [1] and in assay [4] was > 10000 nM throughout. The concentration for half-maximal inhibition (IC50) in [3] was > 10000 nM.

In the case of `C[C@@H](c1ccccc1)C(NC(=O)[C@@H]1Cc2ccccc2CN1C(=O)[C@@H](N)Cc1ccc(O)cc1)C(=O)N[C@@H](Cc1ccccc1)C(N)=O` (single isomer, unassigned), the values for the Ki in [1] and in [4] were 84 nM and 1190 nM, respectively. This compound also returned an IC50 in assay [3] of 127 nM.

`C[C@H](c1ccc(O)cc1)[C@@H](N)C(=O)N1Cc2ccccc2C[C@H]1C(=O)N[C@@H](Cc1ccccc1)C(=O)N[C@@H](Cc1ccccc1)C(N)=O`: the Ke in assay [5] was found to be 1020 nM. The results for the Ki in assay [1] and in assay [4] were 1600 nM and 1180 nM, respectively. Moreover, in assay [3], the IC50 is > 10000 nM.

With `N[C@@H](Cc1ccc(O)cc1)C(=O)N1Cc2ccccc2C[C@H]1C(=O)N[C@@H](Cc1ccccc1)C(=O)N[C@@H](Cc1ccccc1)C(=O)O`, the inhibition constant (Ki) in assay [1] and in assay [4] was > 10000 nM in each case. Moreover, the Ke in [2] came out at 4.8 nM. The half-maximal inhibitory concentration (IC50) in [3] was > 10000 nM.

In [10], `C[C@@H](c1ccc(O)cc1)[C@H](N)C(=O)N1Cc2ccccc2C[C@H]1C(=O)N[C@@H](Cc1ccccc1)C(=O)N[C@@H](Cc1ccccc1)C(N)=O` displayed a Ke of 102 nM. Moreover, the Ki in [1] is 352 nM; in [4], > 10000 nM. For the same compound, in [3], the IC50 is > 10000 nM.

For `C[C@H](c1ccccc1)[C@@H](NC(=O)[C@@H]1Cc2ccccc2CN1C(=O)[C@@H](N)Cc1ccc(O)cc1)C(=O)N[C@@H](Cc1ccccc1)C(=O)O`, the inhibitory constant (Ki) in assay [1] and in [4] was > 10000 nM throughout. In assay [2], the Ke was 0.192 nM. In addition, the concentration for half-maximal inhibition (IC50) in assay [3] was > 10000 nM.
